Calls of active or inactive are those of the source. The rule behind the calls is not given here.
How the values were obtained:
[1] = target: T1, 3'-5' exonuclease crn-4 (Caenorhabditis elegans) (UniProt Q10905); assay: (§1) Inhibition of GST-tagged Caenorhabditis elegans CRN-4 exonuclease activity expressed in Escherichia coli BL21 (DE3) pLysS preincubated for 10 mins followed by [gamma-32P]ATP labelled 11-nucleotide ssRNA substrate addition for 30 mins by PAGE based autoradiography
T1 sequence (whole entry): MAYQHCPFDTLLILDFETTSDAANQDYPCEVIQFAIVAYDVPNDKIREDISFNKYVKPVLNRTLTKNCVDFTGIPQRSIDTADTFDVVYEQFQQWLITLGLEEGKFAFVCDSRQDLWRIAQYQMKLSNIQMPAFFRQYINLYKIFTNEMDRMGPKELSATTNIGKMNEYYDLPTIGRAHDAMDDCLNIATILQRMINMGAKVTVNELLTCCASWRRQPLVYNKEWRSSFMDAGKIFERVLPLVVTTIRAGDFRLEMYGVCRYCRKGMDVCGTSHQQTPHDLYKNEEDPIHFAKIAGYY

[2] = target: T2, Ribonuclease T (Escherichia coli (strain K12)) (UniProt P30014); assay: (§2) Inhibition of N-terminal His-tagged recombinant Escherichia coli K-12 RNase T exonuclease activity expressed in Escherichia coli BL21-CodonPlus(DE3)-RIPL preincubated for 10 mins followed by [gamma-32P]ATP labelled 11-nucleotide ssDNA substrate addition for 40 mins by PAGE based autoradiography
T2 sequence (whole entry): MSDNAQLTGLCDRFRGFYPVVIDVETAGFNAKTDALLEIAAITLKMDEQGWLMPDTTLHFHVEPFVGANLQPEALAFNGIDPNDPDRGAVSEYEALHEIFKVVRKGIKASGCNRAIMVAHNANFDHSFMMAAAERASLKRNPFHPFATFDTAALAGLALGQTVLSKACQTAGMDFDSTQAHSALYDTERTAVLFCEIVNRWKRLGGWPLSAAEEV

[3] = target: T1, 3'-5' exonuclease crn-4 (Caenorhabditis elegans); assay: (§3) Inhibition of 5'-[gamma-32P]ATP-labelled 11-nucleotide ssRNA binding to Caenorhabditis elegans GST-tagged CRN-4 expressed in Escherichia coli BL21 (DE3) pLysS at 1 mM preincubated for 10 mins followed by substrate addition measured after 20 mins by TBE gel electrophoresis mobility shift assay
Procedure, shortened: (§4)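 Gel-shift assay. Inhibitor was mixed with protein (CRN-4 or RNase T) for 10 min at room temperature, then 20 nM 5′-32P-labelled 11-nt substrate was added (RNA for CRN-4, DNA for RNase T). Buffer: 50 mM Tris-HCl pH 7.0, 120 mM NaCl, 10 mM EGTA, 40 mM EDTA, ±10% DMSO, 20 min at room temperature. Complexes were resolved on 20% TBE gels and read by phosphorimaging.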

Mammarenavirus lassaense [4] = assay: Inhibition of Lassa virus N-terminal His-tagged NP exonuclease domain (342 to 569 residues) expressed in Escherichia coli Tuner (DE3) using FAM-labeled 20-nucleotide ssRNA preincubated for 10 mins followed by substrate addition measured after 60 mins by PAGE based […]
Procedure, shortened: (§5)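 Purified NP exonuclease domain (2 μM), alone or with inhibitor, was incubated with 1 μM 5′-FAM-labelled RNA (20-nt ssRNA or stem-loop with 4-nt 3′ overhang). Buffer: 120 mM NaCl, 2 mM MgCl2, 20 mM Tris-HCl pH 7.0, ±10% DMSO, room temperature, 60 min. Products were run on 20% denaturing gels under UV. Cleavage was quantified across inhibitor concentrations to calculate IC50.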

Mammarenavirus lassaense [5] = assay: (§6) Inhibition of Lassa virus N-terminal His-tagged NP exonuclease domain (342 to 569 residues) expressed in Escherichia coli Tuner (DE3) using 3'-overhang 4-nucleotide stem-loop RNA preincubated for 10 mins followed by substrate addition measured after 60 mins by PAGE based […]; procedure, shortened: as §5
[6] = target: 3'-5' exonuclease crn-4 (Caenorhabditis elegans) (UniProt Q10905); assay: as §1; remark: listed apart in the source
[7] = target: Ribonuclease T (Escherichia coli (strain K12)) (UniProt P30014); assay: as §2; remark: listed apart in the source
[8] = target: 3'-5' exonuclease crn-4 (Caenorhabditis elegans) (UniProt Q10905); assay: as §3; procedure, shortened: as §4; remark: listed apart in the source
[9] = target: Ribonuclease T (Escherichia coli (strain K12)) (UniProt P30014); assay: (§7) Inhibition of 5'-[gamma-32P]ATP-labelled 11-nucleotide ssDNA binding to recombinant Escherichia coli K-12 N-terminal His-tagged RNase T expressed in Escherichia coli BL21-CodonPlus(DE3)-RIPL at 1 mM preincubated for 10 mins followed by substrate addition measured after 20 mins by TBE gel electrophoresis mobility shift assay; procedure, shortened: as §4
Geobacillus phage GBSV1 = assay: Inhibition of recombinant GST-fused Geobacillus phage GBSV1-NSN expressed in Escherichia coli BL21 (DE3) at 10 mM using RNA/DNA as substrate after 15 mins by spectrophotometry relative to control
[10] = target: T2, Ribonuclease T (Escherichia coli (strain K12)); assay: as §7; procedure, shortened: as §4; remark: listed apart in the source
[11] = as §6; set-up: species or system Mammarenavirus lassaense; procedure, shortened: as §5

| Compound | INH [1] | INH [2] | inhibition [3] | INH (Mammarenavirus lassaense [4]) | INH (Mammarenavirus lassaense [5]) | INH [6] | INH [7] | inhibition [8] | inhibition [9] | inhibition (Geobacillus phage GBSV1) | inhibition [10] | IC50 [11] | inhibition (Mammarenavirus lassaense [5]) |
| --- | --- | --- | --- | --- | --- | --- | --- | --- | --- | --- | --- | --- | --- |
| O=C(N[C@H](CC1CCCCC1)C(=O)O)OCC1c2ccccc2-c2ccccc21 | 1 mM | 1 mM | Active | 1 mM | 1 mM |  |  |  |  |  |  |  |  |
| p-Chloromercuribenzenesulfonate |  |  |  | 1 mM | 1 mM | 0.01 mM | 0.01 mM | Active | Active |  |  |  |  |
| O=C(O)c1ccc(Nc2nc(Cl)nc(Cl)n2)cc1-c1c2ccc(=O)cc-2oc2cc(O)ccc12 | 1 mM | 1 mM |  | 1 mM | 1 mM |  |  |  |  |  |  |  |  |
| O=C(O)CC(O)(CC(=O)O)C(=O)O | > 1 mM | 1 mM |  | 1 mM | 1 mM |  |  |  |  | 40% |  |  |  |
| O=C(O)c1cc(SSc2ccc([N+](=O)[O-])c(C(=O)O)c2)ccc1[N+](=O)[O-] | 0.1 mM | 0.1 mM | Active | 1 mM | 1 mM |  |  |  |  |  | Active |  |  |
| O=S(=O)(O)c1cc(O)c2c(O)c(/N=N/c3cccc4ccccc34)c(S(=O)(=O)O)cc2c1 | 0.01 mM | 0.1 mM | Active | 0.1 mM | 0.1 mM |  |  |  |  |  |  | 66.2 µM | Dose-dependent effect |
| O=C(O)C1=CC(=C(c2ccc(O)c(C(=O)O)c2)c2ccc(O)c(C(=O)O)c2)C=CC1=O [AURINTRICARBOXYLIC ACID] | 0.1 mM | 0.01 mM | Active | 0.01 mM | 0.01 mM |  |  |  |  |  | Active | 6.8 µM | Dose-dependent effect |
| O=C(O)c1cc2cccc([N+](=O)[O-])c2[nH]1 | > 1 mM | 1 mM |  | 1 mM | 1 mM |  |  |  |  |  |  |  |  |

Reference: ChEMBL document CHEMBL3853325, “Identification of Inhibitors for the DEDDh Family of Exonucleases and a Unique Inhibition Mechanism by Crystal Structure Analysis of CRN-4 Bound with 2-Morpholin-4-ylethanesulfonate (MES)” (J Med Chem, 2016)
